A selection: hits, their analogues and other compounds. The true share with any hit is near 4.8%.
Beta cell apopt = blocks beta cell apoptosis; actives 0.8% (n = 300,000); INS-1E cytokine-induced death, ATP luminescence, 48 h; percent of positive-control rescue, neutral wells zero; protection from apoptosis, % (concentration not given with the values);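 active = Every replicate reaches about 75%, or at least half do and their mean reaches it too, limit read from the data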;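 note: 0% = cytokine-treated negative control wells and 100% = positive control rescue; higher means more ATP so stronger rescue from cytokine killing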
Mdm2-MdmX inh = human Mdm2/MdmX binding inhibition. actives 3% (n = 330,000). inhibition, % at 8 µM. AID 485346. O15151+Q00987. SaOS-2 split-luciferase Mdm2/MdmX complementation, luminescence;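 active = inhibition of at least 50% at 8 µM in the primary screen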
UPR CHOP act = activators of apoptotic arm of unfolded protein response (CHOP); CHO-CHOP luciferase reporter, UPR activation, luminescence; percent of tunicamycin response over DMSO baseline; AID 449763; actives 0.34% (n = 330,000); activation, % at 10 µM;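 active = at 10 µM dose, activation of 40% or more, normalized to positive control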;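 note: 100% = tunicamycin at 10 µg/mL and 0% = DMSO alone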
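Material: CHO-CHOP cells, stable luciferase reporter of PERK-eIF2a-CHOP signalling; quantity: 500 reporter cells seeded per well; buffer or medium: F12 medium containing 10% fetal bovine serum; compound: one dose, 10 µM in 0.5% DMSO; incubation: 6 h compound treatment, 37 °C; measured by: Steady-Glo luciferase luminescence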
CSC inhib = blocks cancer stem cells; cancer stem cell-like cells viability, luminescence; inhibition, % at 7.5 µM; actives 1.1% (n = 300,000); AID 2717; in the data active = inhibition above about 75%; tested in HMLE shEcad cells
UPR XBP1 act = activators of adaptive arm of unfolded protein response (XBP1); CHO-XBP1 luciferase reporter, IRE1-XBP1 UPR activation, luminescence; percent of tunicamycin response, DMSO as zero; activation, % at 20 µM; actives 0.33% (n = 330,000);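 active = versus positive control, 20 µM dose yields 30% or more activation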;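 note: 100% = tunicamycin at 10 µg/mL and 0% = DMSO only wells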
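Material: CHO-XBP1 cells stably carrying IRE1-XBP1-driven luciferase reporter / Amount: 1000 cells per well / Compound: 20 µM, 1% DMSO / Times: 6 h treatment, 37 °C / Detection: luciferase luminescence / Measure: % activation of reporter signal versus tunicamycin and DMSO controls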
SKKanGAS inh = SKKanGAS growth inhibition; S. pyogenes SKKanGAS, kanamycin growth, BacTiter-Glo, 6 h; inhibition, % at 7.5 µM; actives 1.3% (n = 300,000); AID 1662;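 active = mean replicate score, as percent of positive control median, at least 50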;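 note: strain carries kanamycin resistance gene driven by streptokinase promoter and grows in 40 µg/ml kanamycin; loss of luminescence reflects streptokinase promoter inhibition or plain growth inhibition; 0% = median of DMSO wells and 100% = positive control at its reference dose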
Mdm2 MdmX conf = confirmation of human Mdm2/MdmX interaction inhibitors | Mdm2-MdmX binding, luminescent assay | inhibition, % at 8 µM | actives 55% (n = 10,000) | AID 489028 | shares compounds with Mdm2-MdmX inh; in the data active = inhibition above about 40%
Full FLuc ctr = full-length luciferase inhibition in Mdm2/MdmX counter-screen; shares compounds with Mdm2-MdmX inh; SaOS-2 full-length luciferase counterscreen, luminescence; inhibition, % at 8 µM; actives 77% (n = 6,200);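 active = mean inhibition at 8 µM reaching about 37%, which flags the compound as non-specific, limit read from the data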;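 note: p53-null SaOS-2 cells with luciferase driven by a doxycycline-inducible promoter; compound on cells about two nights before reading with doxycycline added after day one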
* = called active by the depositor; . = not tested or not shown.

SMILES	Beta cell apopt	Mdm2-MdmX inh	UPR CHOP act	CSC inhib	UPR XBP1 act	SKKanGAS inh	Mdm2 MdmX conf	Full FLuc ctr
CC(=O)Nc1ccc(NC2=Nc3ccccc3N3C2=Nc2c(c(C)nn2-c2ccccc2)C3c2ccccc2)cc1 (stereo unspecified)	58	84*	-3	-1	-4	16	90*	32
CN(C)CCN(C(=O)CCS(=O)(=O)c1ccccc1)c1nc2cc3c(cc2s1)OCO3	1	-5	1	-6	0	1	.	.
COC(=O)c1ccccc1NC(=O)c1nc(S(=O)(=O)Cc2ccccc2)ncc1Cl	99*	98*	-11	100*	-10	58*	91*	67*
O=C(/C=C/c1ccccc1)NC(=O)c1ccccc1O	-8	-33	3	8	-2	-2	.	.
Cc1ccc(S(=O)(=O)c2nc(S(=O)(=O)c3ccccc3)sc2N2CCN(CCO)CC2)cc1	.	53*	0	.	-5	-5	11	.
N#CCCN(C(=O)CCl)c1cccc(Cl)c1	-44	100*	0	21	-5	-8	92*	54*
CCC(C)[C@H](NC(=O)C1CC(=O)N(c2ccc(OC)cc2)C1)C(=O)NC1CCCC1 (stereo partly specified)	-3	6	1	3	-2	-1	.	.
Cc1ccc2nc(-c3cccnc3)cc(C(=O)Nc3ccccc3[N+](=O)[O-])c2c1	-5	32	1	9	-3	0	.	.
O=C(Nc1ccc(F)cc1)Nc1ccc(N2CCCC2)c(S(=O)(=O)Nc2ccccc2Cl)c1	-1	91*	10	-7	6	45	66*	20
COc1ccc(-c2c[n+](CC(=O)OC3CC(C)CCC3C(C)C)c3n2CCC3)cc1 (stereo unspecified)	103*	63*	-1	-2	-5	-2	31	57*
O=C(NNc1ccccc1[N+](=O)[O-])Nc1ccc(Cl)c(Cl)c1	-13	87*	2	-5	-1	18	80*	41*
COc1ccc2c(c1)CC/C2=N\OC(=O)c1cccc(C)c1	-1	97*	8	6	-1	-8	55*	13
CC1CCN(CC(=O)N(C)c2c(N)n(Cc3ccccc3)c(=O)[nH]c2=O)CC1	.	1	0	.	2	.	.	.
O=C1C(=O)N(c2nccs2)C(c2ccccc2)/C1=C(\O)c1ccc2c(c1)OCCO2 (stereo unspecified)	-6	74*	29	42	3	13	88*	21
Cc1ccc(-n2c(C)cc(C3=NNC(=NC4CC4)SC3)c2C)cc1C	21	69*	1	46	4	6	50*	120*
CC(=O)c1cccc(N(C(=O)CNC(=O)c2ccco2)C(C(=O)NC2CCCC2)c2ccco2)c1 (stereo unspecified)	1	10	0	0	-4	-1	.	.
Cc1c(OCC(=O)N2CCC(C(=O)NCCCC(=O)O)CC2)ccc2c1oc(=O)c1ccccc12	-4	-9	0	-10	-3	-1	.	.
Cn1c(N)c(C(=O)CSc2nnc(Cc3cccs3)n2C2CC2)c(=O)n(C)c1=O	-2	12	1	.	-4	.	.	.
C(=N\Nc1nc2ccccc2[nH]1)/c1cccc2cccnc12	.	65*	2	100*	0	38	66*	45*
Cc1ccc(S(=O)(=O)N(C)C)cc1NC(=O)COC(=O)Cc1cccs1	-2	0	2	-13	-3	-4	.	.
CC[C@@]1(C(=O)OC)N[C@H](CN(C)C(=O)Nc2ccc(Cl)cc2)[C@@H]2C(=O)N(Cc3ccccc3)C(=O)[C@@H]21	-3	64*	1	.	-1	.	57*	51*
COc1ccc(C2=Nn3c(nnc3-c3ccc(OC)cc3)SC2)cc1	3	.	.	41	.	7	.	.
CCCNC(=O)C(=O)Nc1ccc2c(c1)N(S(=O)(=O)c1cccs1)CCC2	8	50*	1	.	-2	31	69*	60*
CCN(CC)C(=O)[C@H]1C[C@H](CC(=O)NCc2ccc(OC)c(OC)c2)C(=O)N2CCc3c([nH]c4ccc(Cl)cc34)[C@]12C	.	41	5	.	3	.	.	.
CCC[C@@H](CN[C@@H](CNC)C(C)C)NCCCCc1ccccc1	10	97*	-1	23	1	4	91*	21
